The record followed here is the RNAGym collection of RNA variant scans (doi:10.1101/gad.245936.114).

Variants at the floor of the assay were thinned out.

The labels stand for the following.
B1: tRNA (parent)
chain: CUCUCGGUAGCCAAGUUGGUUUAAGGCGCAAGACUUUAAUUUAUCACUACGAAAUCUUGAGAUCGGGCGUUCGACUCGCCCCCGGGAGAUUUUUUCCUCGAGCAA

The data set covers variants of B1. As to the kind of experiment: nonsense suppression (GFP-seq) (ratio to wild type); higher = more function; SUP4oc tRNA, yeast GFP reporter sort-seq. In a few lines: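 Nonsense suppression (GFPSEQ) is the median GFP/RFP ratio of each sorting bin, weighted by the variant's estimated share of cells in that bin and expressed relative to the unmutated parent tRNA. Yeast strains carried genome-integrated variants of an ochre-suppressor tRNA from a library with ~3% random mutations, plus a galactose-driven GFP ochre reporter and RFP, and were grown in raffinose/galactose medium containing 80 mg/L adenine. Cells were sorted into GFP/RFP bins, each bin was Illumina-sequenced (phred ≥30), and variants were kept only with ≥100 reads and ≥30 cells.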
As to CUCUCGGUAGCCAAGUUGGUUGAAGGCGCAAGACUUUAAUUUAUCACUACGAAAUCUUGAGAUCGGGGGUUCGACUCGCCCCCGGGAGAUUUUUUCCUCGAGCAA, the nonsense suppression is not above 0.026.
As for CUCUCGGUAGCCAAGUUGGUUGAAGGCGCAAGACUUUAAUUUAUCACUACGAAAUCUUGAGAUCGGGCGUUCGACUCACCCCCGGGAGAUUUUUUCCUCGAGCAA, the nonsense suppression was found to be 0.173.
The value for CUCUCGGUAGCCAAGUUGGUUGAAGGCGCAAGACUUUAAUUUAUCACUACGAAAUCUUGAGAUCGGGCGUUCGACUCUCCCCCGGGAGAUUUUUUCCUCGAGCAA was 0.112; that for CUCUCGGUAGCCAAGUUGGUUGAAGGCGCAAGACUUUAAUUUAUCACUACGAAAUCUUGAGAUCGGGCGUUCGACUCCCCCCCGGGAGAUUUUUUCCUCGAGCAA was 0.0318.
In the case of CUCUCGGUAGCCAAGUUGGUUGAAGGCGCAAGACUUUAAUUUAUCACUACGAAAUCUUGAGAUCGGGCGUUCAACUCGCCCCCGGGAGAUUUUUUCCUCGAGCAA it was 0.854.
As for CUCUCGGUAGCCAAGUUGGUUGAAGGCGCAAGACUUUAAUUUAUCACUACGAAAUCUUGAGAUCGGGCGUUCGACUCUCCCCCGAGAGAUUUUUUCCUCGAGCAA, the nonsense suppression came to 0.788.
Turning to CUCUCGGUAGCCAAGUUGGUUGAAGGCGCAAGACUUUAAUUUAUCACUACGAAAUCUUGAGACCGGGCGUUCGACUCGCCCCCGGGAGAUUUUUUCCUCGAGCAA, the nonsense suppression turned out to be 0.868.
With CUCUCGGUAGCCAAGUUGGUUGAAGGCGCAAGACUUUAAUUUAUCACUACGAAAUCUUGAGAACGGGCGUUCGACUCGCCCCCGGGAGAUUUUUUCCUCGAGCAA, the nonsense suppression worked out at 0.939.
As to CUCUCGGUAGCCAAGUUGGUUUCAGGCGCUAGAGUUUAAUUUAUCACUACGAAAUCUUGAGAUCGGGCGCUGGACUCGCCCCCGGGAGAUUUUUUCCUCGAGCAA, the nonsense suppression is not above 0.026.
Turning to CUCUCGGUAGCCAAGUUGGUUUCAGGCGCAAGACUUUAAUUUAUCACUACGAAAUCUUCAAAUCGGGCGUUCGACUCGCCCCCGGGAGAUUUUUUCCUCGAGCAA, the nonsense suppression was not above 0.026.
In the case of CUCUCGGUAGCCAAGUUGGUUUCAGGCGCAAGACUUUAAUUUAUCACUACGAAAUCUUCACAUCGGGCGUUCGACUCGCCCCCGGGAGAUUUUUUCCUCGAGCAA it was not above 0.026; in that of CUCUCGGUAGCCAAGUUGGUUUCAGGCGCAAGACUUUAAUUUAUCACUACGAAAUCUUGAGAUCGGGCGUUCGACUCGCCCGCGGGAGAUUUUUUCCUCGAGCAA, not above 0.026.
In the case of CUCUCGGUAGCCAAGUUGGUUGAAGGCUCAAGACUUUAAUUUAUCACUACGAAAUCUUGAGUUCGGGCGUUCUACUCGCCCCCGGGAGAUUUUUUCCUCGAGCAA, the nonsense suppression was not above 0.026.
With CUCUCGGUAGCCAAGUUGGUUUCAGGCGCAAGACUUUAAUUUAUCACUACGAAAUCUUGAGAUCGGGCGUUCGACUCGCCCCCGGGAAAUUUUUUCCUCGAGCAA, the nonsense suppression is not above 0.026.
As for CUCUCGGUAGCCAAGUUGGUUGAAGGCGCAAGAAUUUAAUUUAUCACUACGAAAUCUUGAGAUCGGGCGUUCGACUCGCCCCCGAGAGAUUUUUUCCUCGAGCAA, the nonsense suppression was not above 0.026.
As for CUCUCGGUAGCCAAGUUGGUUUCAGGCGCGAGACUUUAAUUUAUCACUACGAAAUCUUGAGAUCGGGCGUUCGACUCGCCACCGGGGGAUUUUUUCCUCGAGCAA, the nonsense suppression was not above 0.026.
On to CUCUCGGUAGCCAAGUUGGUUUCAAGCGCAAGACUUUAAUUUAUCACUACGAAAUCUUGAGAUCGGGCGUUCGACUCGCCCCCGGGAGAUUUUUUCCUCGAGCAA, for which the nonsense suppression was not above 0.026.
The value for CUCUCGGUAGCCAAGUUGGUUGAAUGCGCAAGACUUUAAUUUAUCACUACGAAAUCUUGAGAUCGUGCGUUCGACUCGCCCCCGGGAGAUUUUUUCCUCGAGCAA was not above 0.026; that for CUCUCGGUAGCCAAGUUGGUUGAAGGCGCAAGACUUUAAUUUAUCACUACGAAAUCUUGAGAUCGGGCGUUCGACUCGCCCUCGGGAGAUUUUUUCCUCGAGCAA was 0.913; that for CUCUCGGUAGCCAAGUUGGUUUCAGGCGCAAGAUUUUAAUUUAUCACUACGAAAUCUUGAGAUCGGGCGUUCGACUCUCCCCCGGGAGAUUUUUUCCUCGAGCAA was not above 0.026.
Regarding CUCUCGGUAGCCAAGUUGGUUGAAGGCGCAAGACUUUAAUUUAUCACUACGAAACCAUGAGAUCAGGCGUUCGACUCGCCCCCGGGAGAUUUUUUCCUCGAGCAA, the nonsense suppression is not above 0.026.
CUCUCGGUAGCCAAGUUGGUUGAAGGCGCAAGACUUUAAUUUAUCACUACGAAAUCUUGAGAUCGGGCGUUCGACUCGCCCCCGUGAGAUUUUUUCCUCGAGCAA: the nonsense suppression was found to be 0.796.
The value for CUCUCGGUAGCCAAGUUGGUUGAAUGCGCAAGACUUUAAUUUAUCACUACGAAAUCUUGAGAUCGAGCGUUCGACUCGCCCCCGGGAGGUUUUUUCCUCGAGCAA was not above 0.026.
The value for CUCUCGGUAGCCAAGUUGGUUGAAGGCGCAAGACUUUAAUUUAUCACUACGAAAUCUUGAGAUCGGGCGUUCGAUUCGCCCCCGGGAGAUUUUUUCCUCGAGCAA was 0.981.
Take CUCUCGGUAGCCAAGUUGGUUGAAGGCGCAAGACUUUAAUUUAUCACUACGAAAUCUUGAGAUCGGGCGUUCGAAUCGCCCCCGGGAGAUUUUUUCCUCGAGCAA: the nonsense suppression amounted to 0.927.
As to CUCUCGGUAGCCAAGUUGGUUUCCGGCGCACGACUUUAAUUUAUCACUACGAAAUCUUGAGAUCGGGCGUUCGACUCGCCCCCGGGAGAUUUUUUCCUCGAGCAA, the nonsense suppression was not above 0.026.
Turning to CUCUCGGUAGCCAAGUUGGUUGAAGGCGCAAGACUUUAAUUUAUCACUACGAAACCUUGAGAUCCGGCGUUCGACUCGCUCCCGGGAGAUUUUUUCCUCGAGCAA, the nonsense suppression was not above 0.026.
